{"source": "paper PMC7578760", "about": "(iScience, 2020)", "molecules": {"B1": {"name": "EGF: mitogen, 75 ng/mL (protein, UniProt P01133 23-1207, looked up)", "Pro-epidermal growth factor": "PQHWSCPEGTLAGNGNSTCVGPAPFLIFSHGNSIFRIDTEGTNYEQLVVDAGVSVIMDFHYNEKRIYWVDLERQLLQRVFLNGSRQERVCNIEKNVSGMAINWINEEVIWSNQQEGIITVTDMKGNNSHILLSALKYPANVAVDPVERFIFWSSEVAGSLYRADLDGVGVKALLETSEKITAVSLDVLDKRLFWIQYNREGSNSLICSCDYDGGSVHISKHPTQHNLFAMSLFGDRIFYSTWKMKTIWIANKHTGKDMVRINLHSSFVPLGELKVVHPLAQPKAEDDTWEPEQKLCKLRKGNCSSTVCGQDLQSHLCMCAEGYALSRDRKYCEDVNECAFWNHGCTLGCKNTPGSYYCTCPVGFVLLPDGKRCHQLVSCPRNVSECSHDCVLTSEGPLCFCPEGSVLERDGKTCSGCSSPDNGGCSQLCVPLSPVSWECDCFPGYDLQLDEKSCAASGPQPFLLFANSQDIRHMHFDGTDYGTLLSQQMGMVYALDHDPVENKIYFAHTALKWIERANMDGSQRERLIEEGVDVPEGLAVDWIGRRFYWTDRGKSLIGRSDLNGKRSKIITKENISQPRGIAVHPMAKRLFWTDTGINPRIESSSLQGLGRLVIASSDLIWPSGITIDFLTDKLYWCDAKQSVIEMANLDGSKRRRLTQNDVGHPFAVAVFEDYVWFSDWAMPSVMRVNKRTGKDRVRLQGSMLKPSSLVVVHPLAKPGADPCLYQNGGCEHICKKRLGTAWCSCREGFMKASDGKTCLALDGHQLLAGGEVDLKNQVTPLDILSKTRVSEDNITESQHMLVAEIMVSDQDDCAPVGCSMYARCISEGEDATCQCLKGFAGDGKLCSDIDECEMGVPVCPPASSKCINTEGGYVCRCSEGYQGDGIHCLDIDECQLGEHSCGENASCTNTEGGYTCMCAGRLSEPGLICPDSTPPPHLREDDHHYSVRNSDSECPLSHDGYCLHDGVCMYIEALDKYACNCVVGYIGERCQYRDLKWWELRHAGHGQQQKVIVVAVCVVVLVMLLLLSLWGAHYYRTQKLLSKNPKNPYEESSRDVRSRRPADTEDGMSSCPQPWFVVIKEHQDLKNGGQPVAGEDGQAADGSMQPTSWRQEPQLCGMGTEQGCWIPVSSDKGSCPQVMERSFHMPSYGTQTLEGGVEKPHSLLSANPLWQQRALDPPHQMELTQ", "modifications": "Pro-epidermal growth factor"}}, "system": "CIC", "assay": "Nuclear/cytoplasmic distribution of CIC", "type": "cell-based, human", "conditions": "293T and MCF7; FGF 10 ng/mL or EGF 75 ng/mL, time course", "outline": "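293T and MCF7 cells grown in high-glucose DMEM with 10% FBS and penicillin-streptomycin. Endogenous CIC: cells exposed to 10 ng/mL FGF or 75 ng/mL EGF for indicated times. Exogenous CIC: cells transfected with HA-CIC plasmid for 48 h, then FGF 10 ng/mL for 0, 1, 2 h. Cells separated into nuclear and cytoplasmic fractions; CIC in each fraction detected by western blot.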", "data": [{"molecule": "B1", "values": [{"measurement": "cytosolic fraction of CIC", "value": "time-dependent increase in the cytosolic fraction of CIC"}, {"measurement": "nuclear fraction of CIC", "value": "concomitant drop of the nuclear fraction"}]}]}
